How the values were obtained:
MX1 [1] = assay: Cytotoxicity against folate receptor over-expressing human MX1 cells after 72 hrs by MTT assay; type: functional, cell-based; conditions: MX1, 72 h
Procedure, shortened: (§1)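 Adherent monolayers in RPMI-1640 with 5% heat-inactivated FBS, 5% NuSerum and PenStrep, 37 °C, 5% CO2. Seeded 0.5–1.5 × 10^4 cells/well and left to attach overnight, then medium replaced. Compound diluted from DMSO stock to 0.5–5,000 nM final, DMSO ≤1%, 72 h. MTT 0.5 mg/mL for 3 h at 37 °C, formazan dissolved in acidic isopropanol/Triton, A570. IC50 from four-parameter logistic fit.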

[2] = Cytotoxicity against folate receptor deficient human WI38 cells after 72 hrs by MTT assay; type: functional, cell-based; conditions: WI-38, 72 h; procedure, shortened: as §1
L1210 [3] = assay: Cytotoxicity against folate receptor over-expressing mouse L1210 cells after 72 hrs by MTT assay; type: functional, cell-based; conditions: L1210, 72 h
Procedure, shortened: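 L1210FR cells grown in suspension in supplemented RPMI-1640. Resuspended directly in test solutions, 0.5–5,000 nM final, at 0.5–0.8 × 10^4 cells/well, DMSO ≤1%. Incubated 72 h. MTT 0.5 mg/mL for 3 h at 37 °C, formazan dissolved in 0.1 N HCl/isopropanol with 10% Triton X-100, absorbance at 570 nm. IC50 from four-parameter logistic fit, with standard errors.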

[4] = Cytotoxicity against folate receptor over-expressing mouse ID8 cells after 72 hrs by MTT assay; type: functional, cell-based; conditions: ID8, 72 h; procedure, shortened: as §1
MX1 [5] = assay: Cytotoxicity against folate receptor over-expressing human MX1 cells incubated for 24 hrs followed by 6 equiv GSH addition and further incubated for another 48 by MTT assay; type: functional, cell-based; conditions: MX1, 24 h
Procedure, shortened: (§2)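 Cells were exposed to the conjugate for 24 h, then reduced glutathione (GSH, 6 equiv.) was added and incubation continued 48 h, 72 h in total. Compound range 0.5–5,000 nM in RPMI-1640 medium, which contains folic acid. Read-out by MTT at 570 nm. IC50 from four-parameter logistic curve.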

MX1 [6] = assay: Selectivity index, ratio of IC50 for folate receptor deficient human WI38 cells to IC50 for folate receptor over-expressing human MX1 cells
L1210 [7] = assay: Cytotoxicity against folate receptor over-expressing mouse L1210 cells incubated for 24 hrs followed by 6 equiv GSH-OEt addition and further incubated for another 48 by MTT assay; type: functional, cell-based; conditions: L1210, 24 h
Procedure, shortened: (§3)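 After 24 h treatment with the conjugate, glutathione ethyl ester (GSH-OEt, 6 equiv.) was added, followed by a further 48 h, 72 h total. Cells-permeable thiol ester. Compound 0.5–5,000 nM in RPMI-1640 medium. MTT read-out at 570 nm. IC50 from four-parameter logistic fit.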

L1210 [8] = assay: Selectivity index, ratio of IC50 for folate receptor deficient human WI38 cells to IC50 for folate receptor over-expressing mouse L1210 cells
WI-38 = assay: Selectivity index, ratio of IC50 for folate receptor deficient human WI38 cells to IC50 for folate receptor over-expressing mouse ID8 cells
L1210 [9] = assay: Cytotoxicity against folate receptor over-expressing mouse L1210 cells incubated for 24 hrs followed by 6 equiv GSH addition and further incubated for another 48 by MTT assay; type: functional, cell-based; conditions: L1210, 24 h; procedure, shortened: as §2
MX1 [10] = assay: Cytotoxicity against folate receptor over-expressing human MX1 cells incubated for 24 hrs followed by 6 equiv GSH-OEt addition and further incubated for another 48 by MTT assay; type: functional, cell-based; conditions: MX1, 24 h; procedure, shortened: as §3

`CC(=O)O[C@@]12CO[C@@H]1C[C@H](O)[C@@]1(C)C(=O)[C@H](OC(=O)C3CC3)C3=C(C)[C@@H](OC(=O)[C@H](O)[C@H](C=C(C)C)NC(=O)OC(C)(C)C)C[C@@](O)([C@@H](OC(=O)c4ccccc4)[C@H]21)C3(C)C` gave an IC50 (MX1 [1]) of 1.89 nM, an IC50 [2] of 4.89 nM and an IC50 (L1210 [3]) of 2.66 nM. The IC50 [4] was 2.82 nM.
With `CC(=O)O[C@@]12CO[C@@H]1C[C@H](O)[C@@]1(C)C(=O)[C@H](OC(=O)C3CC3)C3=C(C)[C@@H](OC(=O)[C@H](OC(=O)Cc4ccccc4SSC(C)CCC(=O)NCCCOCCOCCOCCCNC(=O)c4ccc(CC5CCCCCc6c5nnn6CCOCCOCCOCCNC(=O)CC[C@@H](NC(=O)CC[C@@H](NC(=O)c5ccc(NCc6cnc7nc(N)nc(O)c7n6)cc5)C(=O)O)C(=O)N[C@H](CCCNC(=N)N)C(=O)O)cc4)[C@H](C=C(C)C)NC(=O)OC(C)(C)C)C[C@@](O)([C@@H](OC(=O)c4ccccc4)[C@H]21)C3(C)C` (some centres undefined) the IC50 (MX1 [1]) was 3.43 nM, the IC50 [2] was > 5000 nM and the IC50 (L1210 [3]) was 3.51 nM. For the same compound, the IC50 [4] was 2.52 nM, the IC50 (MX1 [5]) was 3.42 nM and the “Ratio IC50” value (MX1 [6]) was >1000. The IC50 (L1210 [7]) was 3.35 nM, the “Ratio IC50” value (L1210 [8]) was >1000 and the “Ratio IC50” value (WI-38) was >1000. The IC50 (L1210 [9]) was 3.87 nM and the IC50 (MX1 [10]) was 2.08 nM.
Compound `CC(=O)O[C@H]1C(=O)[C@@]2(C)[C@H]([C@H](OC(=O)c3ccccc3)[C@]3(O)C[C@H](OC(=O)[C@H](O)[C@@H](NC(=O)c4ccccc4)c4ccccc4)C(C)=C1C3(C)C)[C@]1(OC(C)=O)CO[C@@H]1C[C@@H]2O` [PACLITAXEL] has an IC50 (MX1 [1]) of 5.59 nM, an IC50 [2] of 55.7 nM and an IC50 (L1210 [3]) of 27.6 nM. It also gave an IC50 [4] of 13.8 nM.

From ChEMBL document CHEMBL3399991, “Design, synthesis and biological evaluation of a highly-potent and cancer cell selective folate-taxoid conjugate” (Bioorg Med Chem, 2015)
